Experimental data as given in ChEMBL document CHEMBL4715800, “Synthesis and Antiviral Evaluation of Octadecyloxyethyl Benzyl 9-[(2-Phosphonomethoxy)ethyl]guanine (ODE-Bn-PMEG), a Potent Inhibitor of Transient HPV DNA Amplification” (J Med Chem, 2016).

How the values were obtained:
[1] = Drug uptake in HFF cells at 1 uM incubated for 1 to 48 hrs using [14C]-labelled compound by liquid scintillation counting; type: ADME, cell-based; settings: human, TDE = time-dependent effect, time 1-48 hrs
Outline: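 HFF cells exposed to 1 μM [14C]-labelled compound for 1 to 48 h. Cell-associated radioactivity measured in duplicate to assess uptake.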

[2] = Selectivity index, ratio of CC50 for C-33-A cells to EC90 for inhibition of HPV-16 DNA amplification in C-33-A cells
Outline: (§1)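 Ratio CC50/EC90. CC50 is from CellTiter-Glo cytotoxicity in C33A cells. EC90 is from NanoLuc luciferase readout of HPV-16 or -18 ori-plasmid replication in C33A cells cotransfected with type-matched E1/E2 vectors.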

[3] = Inhibition of HPV-11 DNA amplification in C-33-A cells incubated for 48 hrs by luciferase reporter gene assay; type: functional, cell-based, human papillomavirus 11
Outline: (§2)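 HPV-negative cervical cancer C33A cells transiently transfected with type-matched HPV-11, -16 or -18 E1 and E2 expression vectors plus an ori-plasmid carrying a NanoLuc reporter. After drug dilutions and incubation, ori-plasmid replication is read as the rise in luciferase activity and EC50 is determined. Cytotoxicity (CC50) is measured in C33A cells by CellTiter-Glo.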

[4] = Cytotoxicity in human PBMC cells; type: cell-based
Outline: (§3)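 Human PBMCs infected with a clinical HIV-1 isolate, with AZT as positive control. EC50 and CC50 reported as mean ± SD of three replicates; selectivity index = CC50/EC50.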

[5] = Selectivity index, ratio of CC50 for C-33-A cells to EC50 for inhibition of HPV-16 DNA amplification in C-33-A cells
Outline: (§4)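 Ratio CC50/EC50. CC50 is from CellTiter-Glo in C33A cells. EC50 is from NanoLuc luciferase readout of HPV ori-plasmid replication in C33A cells cotransfected with type-matched E1/E2 vectors.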

[6] = Selectivity index, ratio of CC50 for C-33-A cells to EC50 for inhibition of HPV-11 DNA amplification in C-33-A cells; outline: as §4
[7] = Selectivity index, ratio of CC50 for C-33-A cells to EC90 for inhibition of HPV-11 DNA amplification in C-33-A cells
[8] = Inhibition of HPV-11 DNA amplification in HEK293 cells incubated for 48 hrs by qPCR analysis; type: functional, cell-based, human papillomavirus 11
Outline: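 HEK-293 cells cotransfected with an HPV-11 origin-containing plasmid and HPV-11 E1 and E2 expression vectors, then exposed to drug dilutions and incubated. Ori-plasmid amplification is measured by quantitative real-time PCR and EC50 is calculated. At least three independent experiments.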

[9] = Inhibition of HIV1 92US727 replication in PHA-P-stimulated human PBMCs incubated for 7 days by reverse transcriptase activity based assay; type: functional, cell-based, Human immunodeficiency virus 1, PBMC
Outline: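 Human PBMCs infected with a clinical HIV-1 isolate, with AZT as the positive control. Results are the mean of three replicates.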

[10] = Inhibition of HPV-18 DNA amplification in C-33-A cells incubated for 48 hrs by luciferase reporter gene assay; type: functional, cell-based, human papillomavirus 18; outline: as §2
[11] = Inhibition of HPV-16 DNA amplification in HEK293 cells incubated for 48 hrs by qPCR analysis; type: functional, cell-based, Human papillomavirus 16
Outline: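 HEK-293 cells cotransfected with an HPV-16 origin-containing plasmid and HPV-16 E1 and E2 expression vectors, then treated with drug dilutions and incubated. Ori-plasmid amplification quantified by real-time qPCR; EC50 calculated from at least three independent experiments.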

[12] = Inhibition of HPV-16 DNA amplification in C-33-A cells incubated for 48 hrs by luciferase reporter gene assay; type: functional, cell-based, Human papillomavirus 16; outline: as §2
[13] = Selectivity index, ratio of CC50 for HEK293 cells to EC50 for inhibition of HPV-16 DNA amplification in HEK293 cells
Outline: (§5)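 Ratio CC50/EC50 in HEK-293 cells. CC50 is by CellTiter-Glo. EC50 is by qPCR of HPV-11 or HPV-16 ori-plasmid amplification in cells cotransfected with type-matched E1/E2 expression vectors.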

[14] = Selectivity index, ratio of CC50 for HFF to EC50 for inhibition of HSV2 replication in HFF cells; type: toxicity, cell-based; settings: human; for selectivity ratio: HFF cells, read-out: Ratio CC50/EC50
[15] = Inhibition of HSV2 replication in HFF cells incubated for 7 days; type: functional, cell-based, Human alphaherpesvirus 2
[16] = tested on: HEK293; assay: Cytotoxicity in HEK293 cells by CellTiter-Glo assay; settings: human, hek293
[17] = Selectivity index, ratio of CC50 for C-33-A cells to EC90 for inhibition of HPV-18 DNA amplification in C-33-A cells; outline: as §1
[18] = Selectivity index, ratio of CC50 for HEK293 cells to EC50 for inhibition of HPV-11 DNA amplification in HEK293 cells; outline: as §5
[19] = tested on: HFF; assay: (§6) Cytotoxicity in HFF cells incubated for 7 days by CellTiter-Glo assay; type: cell-based; settings: human, hff, 168 h; time 7 day
[20] = Selectivity index, ratio of CC50 for C-33-A cells to EC50 for inhibition of HPV-18 DNA amplification in C-33-A cells; outline: as §4
[21] = (§7) Cytotoxicity in human C-33-A cells by CellTiter-Glo reagent assay; type: cell-based; settings: C-33-A cells; outline: as §2
[22] = Selectivity index, ratio of CC50 for human PBMC to EC50 for inhibition of HIV1 92US727 replication in PHA-P-stimulated human PBMCs; type: toxicity; settings: for selectivity ratio: PBMCs, read-out: Ratio CC50/EC50; outline: as §3
[23] = as §6; type: cell-based; settings: human, HFF cells; time 7 day
[24] = tested on: C-33-A; assay: as §7; type: cell-based; settings: c-33-a; outline: as §2
[25] = tested on: human papillomavirus 11; assay: Potency index, ratio of EC50 for cidofovir to EC50 for test compound for inhibition of HPV-11 DNA amplification in C-33-A cells incubated for 48 hrs by luciferase reporter gene assay; type: functional
[26] = Stability in MEM supplemented with either normal or heat inactivated 10% FBS assessed as compound remaining at 37 degC after 38 days by reverse phase HPLC analysis; settings: time 38.0 day
Outline: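 Compound incubated at 37 °C in MEM with 10% FBS, either normal or heat-inactivated. After 38 days, analysed by reverse-phase HPLC on a polar RP column with a water/methanol gradient at 0.8 mL/min. Remaining parent and monoester degradation product quantified as peak area.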

[27] = Cytotoxicity in HEK293 cells by CellTiter-Glo assay; settings: human, HEK293 cells
[28] = human papillomavirus 11, C-33-A, 48 h
[29] = human papillomavirus 18, C-33-A, 48 h
[30] = Human papillomavirus 16, C-33-A, 48 h
[31] = Human immunodeficiency virus 1, 92US727, PBMC, 168 h
[32] = Human alphaherpesvirus 2, HFF, 168 h

| Structure (SMILES) | Ratio [2] | EC50 ([3]; c-33-a) [nM] | EC90 ([3]; time 48 hrs) [nM] | CC50 ([4]; pbmc) [nM] | Ratio CC50/EC50 [5] | Ratio CC50/EC50 [6] | Ratio [7] | EC50 [8] [nM] | EC50 ([10]; c-33-a) [nM] | EC90 ([10]; time 48 hrs) [nM] | EC50 [11] [nM] | EC50 ([12]; c-33-a) [nM] | EC90 ([12]; time 48 hrs) [nM] | Ratio CC50/EC50 [13] | CC50 [16] [nM] | Ratio [17] | Ratio CC50/EC50 [18] | Ratio CC50/EC50 [20] | CC50 [21] [nM] | other results |
| --- | --- | --- | --- | --- | --- | --- | --- | --- | --- | --- | --- | --- | --- | --- | --- | --- | --- | --- | --- | --- |
| CCCCCCCCCCCCCCCCCCOCCOP(=O)(O)COCCn1cnc2c(=O)[nH]c(N)nc21 | – | – | – | – | – | – | – | – | – | – | – | – | – | – | – | – | – | – | – | Drug uptake [1]: Tde |
| CCCCCCCCCCCCCCCCCCOCCOP(=O)(COCCn1cnc2c(=O)[nH]c(N)nc21)OCc1ccccc1 (stereo in doubt; form 2) | >11 | 410 | 1400 | 70 | >71 | >24 | >7 | 400 | 80 | 720 | 390 | 140 | 890 | 230 | 91000 | >14 | 230 | >130 | – | EC50 ([9]; pbmc): 4 nM; Ratio CC50/EC50 [14]: 160; EC50 ([15]; hff): 33 nM; CC50 [19]: 5400 nM |
| CCCCCCCCCCCCCCCCCCOCCOP(=O)(COCCn1cnc2c(=O)[nH]c(N)nc21)Oc1ccccc1 (stereo unspecified) | 120 | – | – | – | 670 | 490 | 80 | 9500 | – | – | 5200 | – | – | – | – | 210 | – | 980 | 49000 | EC50 [3, 28]: 100 nM; EC90 [3, 28]: 610 nM; EC50 [10, 29]: 60 nM; EC90 [10, 29]: 280 nM; EC50 [12, 30]: 90 nM; EC90 [12, 30]: 490 nM |
| CCCCCCCCCCCCCCCCCCOCCOP(=O)(COCCn1cnc2c(=O)[nH]c(N)nc21)OCc1ccccc1 (stereo in doubt; form 3) | >7 | 710 | 2500 | 40 | >45 | >14 | >4 | 500 | 270 | 1400 | 690 | 220 | 1500 | 120 | 83000 | >7 | 170 | >37 | > 10000 | EC50 [9, 31]: 3 nM; selectivity ratio [22]: 16.3; selectivity ratio [14]: 190; EC50 [15, 32]: 32 nM; CC50 at 168 h [23]: 6100 nM |
| CCCCCCCCCCCCCCCCCCOCCOP(=O)(COCCn1cnc2c(=O)[nH]c(N)nc21)OCc1ccccc1 (stereo in doubt; form 1) [listing 1 of 2 here] | >16 | 180 | 720 | 20 | >250 | 61 | 15 | – | 100 | 590 | 200 | 40 | 640 | 85 | 17000 | >17 | 42 | >100 | – | CC50 [24]: ≥ 10000 nM; EC50 ([9]; pbmc): 2 nM; Ratio CC50/EC50 ([22]; pbmc): 11; Ratio EC50 [25]: >300; Ratio CC50/EC50 [14]: 240; EC50 ([15]; hff): 22 nM; CC50 [19]: 5200 nM |
| CCCCCCCCCCCCCCCCCCOCCOP(=O)(COCCn1cnc2c(=O)[nH]c(N)nc21)OCc1ccccc1 (stereo in doubt; form 1) [listing 2 of 2 here] | – | – | – | – | – | – | – | – | – | – | – | – | – | – | – | – | – | – | – | Stability [26]: 83% |
| Nc1ccn(C[C@@H](CO)OCP(=O)(O)O)c(=O)n1.O.O [CIDOFOVIR] | 1 | – | – | – | >1 | 1 | 1 | 150000 | – | – | 150000 | – | – | >2 | – | 1 | >2 | >1 | > 300000 | EC50 [3, 28]: > 300000 nM; EC90 [3, 28]: > 300000 nM; EC50 [10, 29]: 260000 nM; EC90 [10, 29]: > 300000 nM; EC50 [12, 30]: 220000 nM; EC90 [12, 30]: > 300000 nM; CC50 [27]: > 300000 nM |
| Nc1nc2c(ncn2COCCO)c(=O)[nH]1 [ACYCLOVIR] | – | – | – | – | – | – | – | – | – | – | – | – | – | – | – | – | – | – | – | selectivity ratio [14]: > 300; EC50 [15, 32]: 990 nM; CC50 at 168 h [23]: > 300000 nM |
| Cc1cn([C@H]2C[C@H](N=[N+]=[N-])[C@@H](CO)O2)c(=O)[nH]c1=O [ZIDOVUDINE] | – | – | – | – | – | – | – | – | – | – | – | – | – | – | – | – | – | – | – | CC50 ([4]; PBMC cells): > 1000 nM; EC50 [9, 31]: 4 nM; selectivity ratio [22]: > 250 |
